# Assay results published in ChEMBL document CHEMBL4609986 (Bioorg Med Chem, 2020).
# Tests used:
# [1] = target: T1, Aurora kinase A (Homo sapiens) (UniProt O14965); assay: Inhibition of wild-type human partial length AURKA (E122 to K401 residues) expressed in mammalian expression system assessed as residual activity at 500 nM by Kinomescan method relative to control
# T1 sequence (whole entry): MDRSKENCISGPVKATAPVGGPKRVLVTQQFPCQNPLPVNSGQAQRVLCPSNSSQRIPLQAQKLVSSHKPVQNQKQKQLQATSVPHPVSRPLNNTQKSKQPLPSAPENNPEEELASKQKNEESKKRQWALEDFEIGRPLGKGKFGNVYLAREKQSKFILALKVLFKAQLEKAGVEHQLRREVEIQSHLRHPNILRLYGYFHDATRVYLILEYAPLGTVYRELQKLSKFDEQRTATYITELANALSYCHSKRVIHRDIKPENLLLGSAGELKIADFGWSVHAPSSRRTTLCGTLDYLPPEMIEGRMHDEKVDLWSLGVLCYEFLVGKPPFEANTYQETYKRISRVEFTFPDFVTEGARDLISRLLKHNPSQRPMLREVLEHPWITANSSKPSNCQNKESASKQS
# In short: (§1)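 Kinase panel of 468 kinases, scored as residual activity at 100 nM or 500 nM test compound.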
# [2] = target: T2, Dual specificity tyrosine-phosphorylation-regulated kinase 1A (Homo sapiens, UniProt Q13627); assay: Inhibition of wild-type human partial length DYRK1A (H129 to S509 residues) expressed in mammalian expression system assessed as residual activity at 500 nM by Kinomescan method relative to control; in short: as §1
# [3] = target: T3, Tyrosine-protein kinase ABL1 (Homo sapiens, UniProt P00519); assay: Inhibition of wild-type human phosphorylated ABL1 (S229 to K512 residues) expressed in mammalian expression system assessed as residual activity at 500 nM by Kinomescan method relative to control; in short: as §1
# [4] = Selectivity index, ratio of CC50 for mouse R7T1 cells assessed as reduction in cell viability measured after 48 hrs by Hoechst 33342 staining based analysis to MEC for inhibition of DYRK1A in human pancreatic islets assessed as induction of pancreatic beta-cells replication measured after 48 hrs by Hoechst 33342 staining based analysis
# [5] = Apparent permeability in human Caco2 cells measured after 2 hrs by LC-MS/MS analysis; format: ADME, cell-based, Caco-2; conditions: Caco-2
# In short: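 Caco-2 monolayers grown on polycarbonate filter inserts (5 × 10⁵ cells/well seeded) and differentiated 21 ± 4 days. Transport run in HBSS with 25 mM HEPES, pH 7.4, 37 °C; compound added donor side. Receiver sampled over 2 h, donor at 0 and 2 h; LC-MS/MS with internal standard. Papp = (dC_rec/dt)/(A × C0,donor) × 10^6.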
# Homo sapiens = species: Homo sapiens; assay: Selectivity index, ratio of CC50 for human HEK293T cells transfected with DYRK1A co-tranfected with Renilla plasmid, pGL3-NFAT and NFATc1 assessed as reduction in luciferase activity by measuring cell number to EC50 for human DYRK1A transfected in HEK293T cells co-transfected with Renilla plasmid, pGL3-NFAT and NFATc1 assessed as derepression of NFAT-dependent luciferase activity measured after 48 hrs by luciferase assay; format: cell-based
# In short: (§2)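 HEK293T cells transfected with PEI using DYRK1A, Renilla plasmid, IL-2-based pGL3-NFAT firefly reporter and NFATc1. Next day the same transfected population was split into 96-well plates; 6 h later cells were treated for 48 h (11-point dose curve, n = 4), then lysed. EC50 from firefly/Renilla ratio, 4-parameter agonist fit. CC50 from loss of constitutive Renilla signal, 4-parameter inhibitor fit.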
# AURKB (Aurora kinase B) [6] = target: T4, AURKB (Aurora kinase B) (Homo sapiens, UniProt Q96GD4); assay: Inhibition of AURKB in human HEK293T cells assessed as reduction in cell viability at 270 nM measured after 48 hrs in presence of 3 uM MK-5108 relative to control; format: cell-based, HEK-293T
# In short: (§3)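 HEK293T cells treated 48 h with the compound alone or combined with a second kinase inhibitor at the stated level, then fixed, stained and counted. Cell number expressed as a percentage of untreated wells; n = 4-16.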
# [7] = target: Dual specificity mitogen-activated protein kinase kinase 2 (Homo sapiens) (UniProt P36507); assay: Inhibition of wild-type human full length MEK2 (M1 to V400 residues) expressed in mammalian expression system assessed as residual activity at 500 nM by Kinomescan method relative to control; in short: as §1
# [8] = Half life in human liver microsomes at 1 uM preincubated for 10 mins followed by NADPH addition and measured up to 40 mins by LC-MS/MS analysis; format: ADME, Microsome
# In short: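 Human or mouse liver microsomes, each run separately, in 100 mM KxPO4 pH 7.4 with 10 mM MgCl2 and 1 μM test compound. Pre-incubated 10 min at 37 °C, then started with 1 mM NADPH. Quenched in acetonitrile stop solution at 0, 10, 20 and 40 min, centrifuged, diluted and analysed by LC-MS/MS.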
# AURKB (Aurora kinase B) [9] = target: T4, AURKB (Aurora kinase B); assay: Inhibition of AURKB in human HEK293T cells assessed as reduction in cell viability at 90 nM measured after 48 hrs in presence of 3 uM MK-5108 relative to control; format: cell-based, HEK-293T; in short: as §3
# [10] = target: T2, Dual specificity tyrosine-phosphorylation-regulated kinase 1A; assay: Inhibition of DYRK1A in human pancreatic islets assessed as induction of pancreatic beta-cells replication measured after 48 hrs by Hoechst 33342 staining based analysis
# In short: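 Human islets (85-95% purity) rested 12 h in low-glucose DMEM with 10% FBS and 20 nM exendin-4. Dispersed to single cells and plated on 804G-conditioned-matrix 384-well plates for 48 h. Treated 48 h, then fixed with 4% PFA. Stained with anti-insulin, anti-Ki-67 and 4 μM Hoechst 33342; Ki67+Insulin+/Insulin+ scored by high-content imaging against per-plate cutoffs.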
# [11] = target: T2, Dual specificity tyrosine-phosphorylation-regulated kinase 1A; assay: Inhibition of human DYRK1A transfected in HEK293T cells co-transfected with Renilla plasmid, pGL3-NFAT and NFATc1 assessed as derepression of NFAT-dependent luciferase activity measured after 48 hrs by luciferase assay; format: cell-based, HEK-293T; in short: as §2
# HEK-293T = assay: Cytotoxicity against human HEK293T cells transfected with DYRK1A co-tranfected with Renilla plasmid, pGL3-NFAT and NFATc1 assessed as reduction in luciferase activity by measuring cell number; format: cell-based; conditions: hek-293t; in short: as §2
# AURKB (Aurora kinase B) [12] = target: T4, AURKB (Aurora kinase B); assay: Inhibition of AURKB in human HEK293T cells assessed as reduction in cell viability at 30 nM measured after 48 hrs in presence of 3 uM MK-5108 relative to control; format: cell-based, HEK-293T; in short: as §3
# [13] = target: Maternal embryonic leucine zipper kinase (Homo sapiens, UniProt Q14680); assay: Inhibition of wild-type human full length MELK (M1 to V651 residues) expressed in bacterial expression system assessed as residual activity at 500 nM by Kinomescan method relative to control; in short: as §1
# [14] = Cytotoxicity against mouse R7T1 cells assessed as reduction in cell viability measured after 48 hrs by Hoechst 33342 staining based analysis
# In short: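 Mouse R7T1 β-cells cultured in high-glucose DMEM with 10% FBS, doxycycline and pyruvate, plated at 25,000 cells/well. Treated in quadruplicate 6 h later (0.169–10,000 nM) for 48 h. Cells fixed in paraformaldehyde and stained with 4 μM Hoechst 33342; nuclei counted by high-content imaging.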
# Aurora kinase B [15] = target: T5, Aurora kinase B (Homo sapiens, UniProt Q96GD4); assay: Inhibition of AURKB in human HEK293T cells assessed as reduction in cell viability at 30 to 70 nM measured after 48 hrs; format: cell-based; conditions: hek-293t, 0.27 µM, in the assay text read “30 to 270 nM” for “30 to 70 nM”; in short: as §3
# [16] = target: T3, Tyrosine-protein kinase ABL1; assay: Inhibition of ABL1 in human HEK293T cells assessed as cell death at 30 to 270 nM measured after 48 hrs in presence of 1 uM dasatinib; format: cell-based; conditions: hek-293t, 0.27 µM; in short: as §3
# [17] = target: T3, Tyrosine-protein kinase ABL1; assay: Inhibition of ABL1 in human HEK293T cells assessed as cell death at 30 to 270 nM measured after 48 hrs in presence of 1 uM imatinib; format: cell-based; conditions: hek-293t, 0.27 µM, in the assay text read “3 uM imatinib” for “1 uM imatinib”; in short: as §3
# [18] = target: T3, Tyrosine-protein kinase ABL1; assay: Inhibition of wild-type human non-phosphorylated ABL1 (S229 to K512 residues) expressed in mammalian expression system assessed as residual activity at 500 nM by Kinomescan method relative to control; in short: as §1
# Aurora kinase B [19] = target: T5, Aurora kinase B; assay: Inhibition of wild-type human partial length AURKB (D25 to A303 residues) expressed in mammalian expression system assessed as residual activity at 500 nM by Kinomescan method relative to control; in short: as §1
# [20] = target: Dual specificity mitogen-activated protein kinase kinase 1 (Homo sapiens) (UniProt Q02750); assay: Inhibition of wild-type human full length MEK1 (M1 to V393 residues) expressed in mammalian expression system assessed as residual activity at 500 nM by Kinomescan method relative to control; in short: as §1
# Aurora kinase B [21] = target: T5, Aurora kinase B; assay: Inhibition of AURKB in human HEK293T cells assessed as reduction in cell viability at 270 nM measured after 48 hrs in presence of 10 uM TAK-733; format: cell-based; conditions: hek-293t, 0.27 µM; in short: as §3
# AURKB (Aurora kinase B) [22] = target: T4, AURKB (Aurora kinase B); assay: Inhibition of AURKB in human HEK293T cells assessed as reduction in cell viability at 90 to 270 nM measured after 48 hrs in presence of 40 nM MLN-8054 relative to control; format: cell-based, HEK-293T; in short: as §3
# AURKB (Aurora kinase B) [23] = target: T4, AURKB (Aurora kinase B); assay: Inhibition of AURKB in human HEK293T cells assessed as reduction in cell viability at 90 to 270 nM measured after 48 hrs in presence of 40 nM AZD-1152-HQPA relative to control; format: cell-based, HEK-293T; in short: as §3
# T3 sequence (P00519 whole entry, the tested form may be a part): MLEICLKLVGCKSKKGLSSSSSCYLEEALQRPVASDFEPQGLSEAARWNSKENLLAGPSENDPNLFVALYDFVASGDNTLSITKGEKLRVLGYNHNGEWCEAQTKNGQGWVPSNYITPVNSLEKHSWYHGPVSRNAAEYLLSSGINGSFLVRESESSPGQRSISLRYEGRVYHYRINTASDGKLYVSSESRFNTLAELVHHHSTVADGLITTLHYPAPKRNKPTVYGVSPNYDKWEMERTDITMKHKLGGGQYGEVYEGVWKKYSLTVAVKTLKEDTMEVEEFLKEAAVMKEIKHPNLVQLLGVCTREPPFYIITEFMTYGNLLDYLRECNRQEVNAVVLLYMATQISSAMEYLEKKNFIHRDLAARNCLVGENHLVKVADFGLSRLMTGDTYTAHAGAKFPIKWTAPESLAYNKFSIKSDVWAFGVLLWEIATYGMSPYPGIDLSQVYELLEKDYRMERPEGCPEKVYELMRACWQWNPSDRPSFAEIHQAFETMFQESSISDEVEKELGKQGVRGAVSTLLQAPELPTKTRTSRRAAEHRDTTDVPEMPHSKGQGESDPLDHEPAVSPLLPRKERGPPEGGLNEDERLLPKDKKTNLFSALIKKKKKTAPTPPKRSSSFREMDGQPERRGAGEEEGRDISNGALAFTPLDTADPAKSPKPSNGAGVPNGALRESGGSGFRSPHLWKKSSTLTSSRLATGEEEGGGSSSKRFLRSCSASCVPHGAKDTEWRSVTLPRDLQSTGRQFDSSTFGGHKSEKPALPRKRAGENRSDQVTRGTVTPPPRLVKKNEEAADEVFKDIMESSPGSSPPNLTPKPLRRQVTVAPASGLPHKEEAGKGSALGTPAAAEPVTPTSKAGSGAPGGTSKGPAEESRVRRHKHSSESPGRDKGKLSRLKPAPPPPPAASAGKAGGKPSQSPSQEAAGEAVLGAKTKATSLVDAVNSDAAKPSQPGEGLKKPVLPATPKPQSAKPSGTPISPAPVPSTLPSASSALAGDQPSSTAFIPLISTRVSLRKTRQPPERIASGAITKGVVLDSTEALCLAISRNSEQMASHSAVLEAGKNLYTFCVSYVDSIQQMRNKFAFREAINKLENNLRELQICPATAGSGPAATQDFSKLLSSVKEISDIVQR
# T5 sequence (Q96GD4 whole entry): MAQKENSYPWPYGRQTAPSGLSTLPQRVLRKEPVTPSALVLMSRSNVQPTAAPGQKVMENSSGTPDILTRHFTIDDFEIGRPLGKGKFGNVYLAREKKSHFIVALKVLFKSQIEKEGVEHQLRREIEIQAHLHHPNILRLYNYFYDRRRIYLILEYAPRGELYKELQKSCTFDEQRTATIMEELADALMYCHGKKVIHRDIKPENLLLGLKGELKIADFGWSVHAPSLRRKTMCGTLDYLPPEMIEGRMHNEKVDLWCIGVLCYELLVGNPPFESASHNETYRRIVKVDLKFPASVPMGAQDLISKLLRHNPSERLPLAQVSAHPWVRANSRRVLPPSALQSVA
# T4 sequence (Q96GD4 whole entry): as above
# Sequence of Dual specificity mitogen-activated protein kinase kinase 1 (Homo sapiens) (Q02750 whole entry, the tested form may be a part): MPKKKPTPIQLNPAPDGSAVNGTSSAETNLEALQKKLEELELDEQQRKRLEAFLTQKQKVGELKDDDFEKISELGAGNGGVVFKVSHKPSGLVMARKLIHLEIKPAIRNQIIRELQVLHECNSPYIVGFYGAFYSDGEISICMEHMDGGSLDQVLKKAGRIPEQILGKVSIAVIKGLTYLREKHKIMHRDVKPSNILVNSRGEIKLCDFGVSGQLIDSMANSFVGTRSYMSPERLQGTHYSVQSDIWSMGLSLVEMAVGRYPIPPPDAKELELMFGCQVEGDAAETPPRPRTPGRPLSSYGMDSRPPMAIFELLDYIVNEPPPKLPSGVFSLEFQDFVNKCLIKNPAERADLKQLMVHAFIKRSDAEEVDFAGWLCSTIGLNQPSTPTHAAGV
# Sequence of Dual specificity mitogen-activated protein kinase kinase 2 (Homo sapiens) (P36507 whole entry, the tested form may be a part): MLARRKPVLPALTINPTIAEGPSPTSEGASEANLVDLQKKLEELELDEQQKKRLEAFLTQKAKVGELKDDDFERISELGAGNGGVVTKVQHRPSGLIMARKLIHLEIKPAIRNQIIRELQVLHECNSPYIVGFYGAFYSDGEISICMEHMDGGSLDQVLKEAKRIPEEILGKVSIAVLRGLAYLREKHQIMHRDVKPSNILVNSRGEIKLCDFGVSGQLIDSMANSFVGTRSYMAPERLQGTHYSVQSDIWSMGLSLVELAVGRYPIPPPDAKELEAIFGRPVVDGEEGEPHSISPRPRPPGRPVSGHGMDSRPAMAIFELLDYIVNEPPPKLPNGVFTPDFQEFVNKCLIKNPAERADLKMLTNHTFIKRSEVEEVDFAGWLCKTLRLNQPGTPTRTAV
# Sequence of Maternal embryonic leucine zipper kinase (Q14680 whole entry, looked up, the tested form may be a part): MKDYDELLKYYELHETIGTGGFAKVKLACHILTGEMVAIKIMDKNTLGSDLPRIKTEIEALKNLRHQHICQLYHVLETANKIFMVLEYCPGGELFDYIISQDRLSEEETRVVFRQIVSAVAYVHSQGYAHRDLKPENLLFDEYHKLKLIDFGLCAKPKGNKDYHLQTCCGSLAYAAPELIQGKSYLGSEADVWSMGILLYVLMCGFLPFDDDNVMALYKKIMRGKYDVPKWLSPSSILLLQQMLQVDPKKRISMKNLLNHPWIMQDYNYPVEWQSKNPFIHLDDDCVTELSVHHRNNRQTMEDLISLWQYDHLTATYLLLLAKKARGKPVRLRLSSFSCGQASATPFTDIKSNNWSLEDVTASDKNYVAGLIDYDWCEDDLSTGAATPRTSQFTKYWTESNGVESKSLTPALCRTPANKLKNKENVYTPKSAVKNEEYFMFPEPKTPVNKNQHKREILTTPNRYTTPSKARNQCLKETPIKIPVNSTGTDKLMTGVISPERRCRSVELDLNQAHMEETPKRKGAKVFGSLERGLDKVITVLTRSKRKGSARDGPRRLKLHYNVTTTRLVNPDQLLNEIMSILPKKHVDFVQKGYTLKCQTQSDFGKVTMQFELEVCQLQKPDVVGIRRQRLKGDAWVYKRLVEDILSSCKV
smiles,measurement,setting,value
CCOC(=O)c1cnc2ccc(-c3ccncc3)nc2c1N[C@H]1CC[C@H](CN(C)C)CC1,Activity,[1],97%
same,Activity,[2],0%
same,Activity,[3],43%
same,Selectivity Index,[4],143
same,Papp at 2 h,[5],4.03 ×10⁻⁶ cm/s
same,Ratio CC50/EC50,Homo sapiens,36
same,"inhibition at 48 h, 0.27 µM",AURKB (Aurora kinase B) [6],34%
same,Activity,[7],55%
same,t1/2,[8],32 min
same,"inhibition at 48 h, 0.09 µM",AURKB (Aurora kinase B) [9],36%
same,MEC,[10],27 nM
same,EC50,[11],0.223 µM
same,CC50,HEK-293T,8.05 µM
same,"inhibition at 48 h, 0.03 µM",AURKB (Aurora kinase B) [12],31%
same,Activity,[13],4.7%
same,CC50,[14],3.86 µM
same,inhibition (INH),Aurora kinase B [15],Not Active
same,inhibition (INH),[16],Not Active
same,inhibition (INH),[17],Not Active
same,Activity,[18],43%
same,Activity,Aurora kinase B [19],67%
same,Activity,[20],69%
same,inhibition (INH),Aurora kinase B [21],Not Active
same,"inhibition at 48 h, up to 0.27 µM",AURKB (Aurora kinase B) [22],50%
same,"inhibition at 48 h, up to 0.27 µM",AURKB (Aurora kinase B) [23],67%
